≈ marks a conversion by molar mass, not a printed value.
Key:
Format in all cases: functional
Bacillus subtilis [1] = assay: Antibacterial activity against erythromycin/penicillin-susceptible Bacillus subtilis ATCC 9372 by broth microdilution method
Procedure, shortened: (§1)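 MICs were determined in vitro by broth microdilution following the NCCL-recommended method. Azithromycin and clarithromycin were run alongside as reference antibiotics on the same strain panel.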

Streptococcus pneumoniae [2] = assay: Potency index, ratio of azithromycin MIC to test compound MIC for erythromycin-resistant Streptococcus pneumoniae B1 expressing ermB gene
Escherichia coli = assay: Antibacterial activity against penicillin-susceptible Escherichia coli ATCC 25922 by broth microdilution method; procedure, shortened: as §1
Streptococcus pneumoniae [3] = assay: Potency index, ratio of clarithromycin MIC to test compound MIC for erythromycin-resistant Streptococcus pneumoniae A22072 expressing mefA gene
Pseudomonas aeruginosa = assay: Antibacterial activity against penicillin-susceptible Pseudomonas aeruginosa ATCC 27853 by broth microdilution method; procedure, shortened: as §1
Streptococcus pneumoniae [4] = assay: Antibacterial activity against erythromycin-resistant Streptococcus pneumoniae AB11 expressing ermB/mefA genes by broth microdilution method
Procedure, shortened: (§2)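 Broth microdilution per NCCL recommendation, read as minimal inhibitory concentration, run alongside azithromycin and clarithromycin references. Strains: S. pneumoniae B1 (erythromycin-resistant, ermB), A22072 (erythromycin-resistant, mefA), AB11 (erythromycin-resistant, erm and mef); S. aureus ATCC29213 ([…]); S. epidermidis clinical isolate (penicillin-resistant, not characterized).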

Streptococcus pneumoniae [5] = assay: Potency index, ratio of azithromycin MIC to test compound MIC for erythromycin-resistant Streptococcus pneumoniae AB11 expressing ermB/mefA genes
Streptococcus pyogenes [6] = assay: Antibacterial activity against erythromycin-susceptible Streptococcus pyogenes clinical isolate by broth microdilution method; procedure, shortened: as §1
Streptococcus pneumoniae [7] = assay: Potency index, ratio of clarithromycin MIC to test compound MIC for erythromycin-resistant Streptococcus pneumoniae B1 expressing ermB gene
Streptococcus pneumoniae [8] = assay: Antibacterial activity against erythromycin-resistant Streptococcus pneumoniae B1 expressing ermB gene by broth microdilution method; procedure, shortened: as §2
Streptococcus pneumoniae [9] = assay: Antibacterial activity against erythromycin-resistant Streptococcus pneumoniae A22072 expressing mefA gene by broth microdilution method; procedure, shortened: as §2
Streptococcus pneumoniae [10] = assay: Potency index, ratio of azithromycin MIC to test compound MIC for erythromycin-resistant Streptococcus pneumoniae A22072 expressing mefA gene
[11] = test system: Staphylococcus epidermidis; assay: Antibacterial activity against penicillin-resistant Staphylococcus epidermidis clinical isolate by broth microdilution method; procedure, shortened: as §2
Staphylococcus aureus [12] = assay: Antibacterial activity against […] Staphylococcus aureus ATCC 29213 by broth microdilution method; procedure, shortened: as §2
[13] = test system: Staphylococcus epidermidis; assay: Potency index, ratio of azithromycin MIC to test compound MIC for penicillin-resistant Staphylococcus epidermidis clinical isolate
Streptococcus pneumoniae [14] = assay: Potency index, ratio of clarithromycin MIC to test compound MIC for erythromycin-resistant Streptococcus pneumoniae AB11 expressing ermB/mefA genes
Streptococcus pyogenes [15] = assay: Antibacterial activity against erythromycin-resistant Streptococcus pyogenes R1 clinical isolate by broth microdilution method
Staphylococcus aureus [16] = assay: Antibacterial activity against erythromycin-susceptible Staphylococcus aureus ATCC 25923 by broth microdilution method; procedure, shortened: as §1
Bacillus subtilis [17] = assay: Potency index, ratio of azithromycin MIC to test compound MIC for erythromycin/penicillin-susceptible Bacillus subtilis ATCC 9372
Streptococcus pyogenes [18] = assay: Potency index, ratio of azithromycin MIC to test compound MIC for erythromycin-resistant Streptococcus pyogenes R1 clinical isolate
Streptococcus pyogenes [19] = assay: Potency index, ratio of clarithromycin MIC to test compound MIC for erythromycin-resistant Streptococcus pyogenes R1 clinical isolate

CCCCCCNC(=O)O[C@@H]1[C@@H](C)N(C)C[C@H](C)C[C@@](C)(O)[C@H](O[C@@H]2O[C@H](C)C[C@H](N(C)C)[C@H]2O)[C@@H](C)[C@H](OC(=O)Nc2ccc(OC)cc2)[C@@H](C)C(=O)O[C@H](CC)[C@@]1(C)O
MIC (Bacillus subtilis [1]): 0.5 µg/mL (≈ 0.577 µM) | Ratio (Streptococcus pneumoniae [2]): 256 | MIC (Escherichia coli): 128 µg/mL (≈ 148 µM) | Ratio (Streptococcus pneumoniae [3]): 8 - 256 | MIC (Pseudomonas aeruginosa): 128 µg/mL (≈ 148 µM) | MIC (Streptococcus pneumoniae [4]): 1 µg/mL (≈ 1.15 µM) | Ratio (Streptococcus pneumoniae [5]): 256 | MIC (Streptococcus pyogenes [6]): 1 µg/mL (≈ 1.15 µM) | Ratio (Streptococcus pneumoniae [7]): 256 | MIC (Streptococcus pneumoniae [8]): 1 µg/mL (≈ 1.15 µM) | MIC (Streptococcus pneumoniae [9]): 8 µg/mL (≈ 9.23 µM) | Ratio (Streptococcus pneumoniae [10]): 8 - 256 | MIC [11]: 0.125 µg/mL (≈ 0.144 µM) | MIC (Staphylococcus aureus [12]): 128 µg/mL (≈ 148 µM) | Ratio [13]: 2 | Ratio (Streptococcus pneumoniae [14]): 128 | MIC (Streptococcus pyogenes [15]): 32 µg/mL (≈ 36.9 µM) | MIC (Staphylococcus aureus [16]): 8 µg/mL (≈ 9.23 µM) | Ratio (Bacillus subtilis [17]): 2

CC[C@H]1OC(=O)[C@H](C)[C@@H](OC(=O)Nc2cccc(C)c2)[C@H](C)[C@@H](O[C@@H]2O[C@H](C)C[C@H](N(C)C)[C@H]2O)[C@](C)(O)C[C@@H](C)CN(C)[C@H](C)[C@@H](OC(=O)NCc2ccccc2Cl)[C@]1(C)O
MIC (Bacillus subtilis [1]): 4 µg/mL (≈ 4.49 µM) | Ratio (Streptococcus pneumoniae [2]): 8 - 256 | MIC (Escherichia coli): 64 µg/mL (≈ 71.8 µM) | Ratio (Streptococcus pneumoniae [3]): 8 - 256 | MIC (Pseudomonas aeruginosa): 64 µg/mL (≈ 71.8 µM) | MIC (Streptococcus pneumoniae [4]): 4 µg/mL (≈ 4.49 µM) | Ratio (Streptococcus pneumoniae [5]): 8 - 256 | MIC (Streptococcus pyogenes [6]): 0.03 µg/mL (≈ 0.0336 µM) | Ratio (Streptococcus pneumoniae [7]): 8 - 256 | MIC (Streptococcus pneumoniae [8]): 8 µg/mL (≈ 8.97 µM) | MIC (Streptococcus pneumoniae [9]): 0.5 µg/mL (≈ 0.561 µM) | Ratio (Streptococcus pneumoniae [10]): 8 | MIC [11]: 0.25 µg/mL (≈ 0.28 µM) | MIC (Staphylococcus aureus [12]): 64 µg/mL (≈ 71.8 µM) | Ratio (Streptococcus pneumoniae [14]): 8 - 256 | MIC (Streptococcus pyogenes [15]): 32 µg/mL (≈ 35.9 µM) | MIC (Staphylococcus aureus [16]): 2 µg/mL (≈ 2.24 µM)

CCCCCCNC(=O)O[C@H]1[C@H](C)[C@@H](O[C@@H]2O[C@H](C)C[C@H](N(C)C)[C@H]2OC(C)=O)[C@](C)(O)C[C@@H](C)CN(C)[C@H](C)[C@H]2OC(=O)O[C@]2(C)[C@@H](CC)OC(=O)[C@@H]1C
MIC (Bacillus subtilis [1]): 8 µg/mL (≈ 10.2 µM) | MIC (Escherichia coli): 128 µg/mL (≈ 163 µM) | MIC (Pseudomonas aeruginosa): 128 µg/mL (≈ 163 µM) | MIC (Streptococcus pneumoniae [4]): 16 µg/mL (≈ 20.4 µM) | MIC (Streptococcus pyogenes [6]): 4 µg/mL (≈ 5.09 µM) | Ratio (Streptococcus pyogenes [18]): 8 | MIC (Streptococcus pneumoniae [8]): 64 µg/mL (≈ 81.4 µM) | MIC (Streptococcus pneumoniae [9]): 64 µg/mL (≈ 81.4 µM) | MIC [11]: 16 µg/mL (≈ 20.4 µM) | MIC (Staphylococcus aureus [12]): 32 µg/mL (≈ 40.7 µM) | Ratio (Streptococcus pyogenes [19]): 8 | MIC (Streptococcus pyogenes [15]): 32 µg/mL (≈ 40.7 µM) | MIC (Staphylococcus aureus [16]): 16 µg/mL (≈ 20.4 µM)

CC[C@H]1OC(=O)[C@H](C)[C@@H](OC(=O)Nc2ccccc2C)[C@H](C)[C@@H](O[C@@H]2O[C@H](C)C[C@H](N(C)C)[C@H]2O)[C@](C)(O)C[C@@H](C)CN(C)[C@H](C)[C@@H](OC(=O)NCc2ccccc2)[C@]1(C)O
MIC (Bacillus subtilis [1]): 2 µg/mL (≈ 2.33 µM) | Ratio (Streptococcus pneumoniae [2]): 8 - 256 | MIC (Escherichia coli): 64 µg/mL (≈ 74.7 µM) | Ratio (Streptococcus pneumoniae [3]): 8 - 256 | MIC (Pseudomonas aeruginosa): 64 µg/mL (≈ 74.7 µM) | MIC (Streptococcus pneumoniae [4]): 2 µg/mL (≈ 2.33 µM) | Ratio (Streptococcus pneumoniae [5]): 8 - 256 | MIC (Streptococcus pyogenes [6]): 0.03 µg/mL (≈ 0.035 µM) | Ratio (Streptococcus pneumoniae [7]): 8 - 256 | MIC (Streptococcus pneumoniae [8]): 32 µg/mL (≈ 37.3 µM) | MIC (Streptococcus pneumoniae [9]): 0.25 µg/mL (≈ 0.292 µM) | Ratio (Streptococcus pneumoniae [10]): 16 | MIC [11]: 0.25 µg/mL (≈ 0.292 µM) | MIC (Staphylococcus aureus [12]): 32 µg/mL (≈ 37.3 µM) | Ratio (Streptococcus pneumoniae [14]): 8 - 256 | MIC (Streptococcus pyogenes [15]): 128 µg/mL (≈ 149 µM) | MIC (Staphylococcus aureus [16]): 1 µg/mL (≈ 1.17 µM)

CC[C@H]1OC(=O)[C@H](C)[C@@H](OC(=O)Nc2ccccc2)[C@H](C)[C@@H](O[C@@H]2O[C@H](C)C[C@H](N(C)C)[C@H]2O)[C@](C)(O)C[C@@H](C)CN(C)[C@H](C)[C@H]2OC(=O)O[C@@]21C
MIC (Bacillus subtilis [1]): 4 µg/mL (≈ 5.44 µM) | Ratio (Streptococcus pneumoniae [2]): 16 | MIC (Escherichia coli): 128 µg/mL (≈ 174 µM) | MIC (Pseudomonas aeruginosa): 128 µg/mL (≈ 174 µM) | MIC (Streptococcus pneumoniae [4]): 16 µg/mL (≈ 21.7 µM) | MIC (Streptococcus pyogenes [6]): 0.25 µg/mL (≈ 0.34 µM) | Ratio (Streptococcus pyogenes [18]): 32 | Ratio (Streptococcus pneumoniae [7]): 16 | MIC (Streptococcus pneumoniae [8]): 16 µg/mL (≈ 21.7 µM) | MIC (Streptococcus pneumoniae [9]): 16 µg/mL (≈ 21.7 µM) | MIC [11]: 4 µg/mL (≈ 5.44 µM) | MIC (Staphylococcus aureus [12]): 128 µg/mL (≈ 174 µM) | Ratio (Streptococcus pyogenes [19]): 32 | MIC (Streptococcus pyogenes [15]): 8 µg/mL (≈ 10.9 µM) | MIC (Staphylococcus aureus [16]): 2 µg/mL (≈ 2.72 µM)
